Test results from PMC8599380 (European Journal of Drug Metabolism and Pharmacokinetics, 2021).
Read-outs that look alike come from different tables or passages of the source.

Assays:
[1] = mouse plasma; cited from earlier work
[2] = cited from earlier work
[3] = system: patients with hematologic and solid tumor malignancies; settings: cited from earlier work
[4] = cited from earlier work; remark: listed apart in the source
[5] = Population pharmacokinetic model; assay type: in vivo, human
Summary of the method: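 Patients dosed orally three or four times weekly; 28-day cycles of 3 weeks dosing then 7 days off. Plasma sampled pre-dose to 24 h on day 1, 5 and/or 19 (882 concentrations). FOCE-I estimation; lag-time and transit absorption models tested; exponential IIV; additive residual error on log data. Median-normalized power covariate models; forward P<0.05, backward P 0.01; bootstrap evaluation.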

[6] = oral flat dose, preliminary phase 1 data

CC(C)[C@H](C(=O)Nc1ccc(C(=O)NO)cc1)c1ccccc1 [REC-2282]
bound to plasma proteins [1]: 96%
dose recovered in urine ([2]; rat urine): 5%
oral bioavailability ([2]; rats, preclinical, ref unpublished data): 100%
clinical response ([3]; 27 patients enrolled): minimal response to progressive disease
most common adverse event ([3]; 27 patients enrolled): dose-dependent cytopenias
observed dose-limiting toxicities [3]: grade 4 thrombocytopenia, febrile neutropenia and grade 3 neutropenia with infection and grade 4 psychosis
coefficient of variation (CV) in apparent oral clearance among dose levels [3, 6]: 36 to 76%
coefficient of variation (CV) in peak concentrations among dose levels [3, 6]: 24–66%
median progression-free survival ([3]; patients with NF2 and meningiomas): 9.1 months
median progression-free survival ([3]; solid tumors): 3.6 months
oral bioavailability ([4]; mice, preclinical, ref unpublished data): 26%
dose recovered in urine ([4]; mouse urine): 1.4%
variability in dose-normalized AUC ([5]; 55 patients, 20 mg to 80 mg): 24.1%
variability in dose-normalized Cmax ([5]; 55 patients, 20 mg to 80 mg): 29.6%
dose proportionality of pharmacokinetics ([5]; flat doses 20 mg to 80 mg): dose-proportional
